Measured values as given in ChEMBL document CHEMBL4811303, “Synthesis and evaluation of trypanocidal activity of derivatives of naturally occurring 2,5-diphenyloxazoles” (Bioorg Med Chem, 2021).

Legend:
[1] = system: Trypanosoma brucei brucei; assay: Trypanocidal activity against Trypanosoma brucei brucei assessed as reduction in intracellular ATP production incubated for 72 hrs by CellTiter-Glo luminescent cell viability assay; assay type: functional, organism-based
Outline: (§1)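 Bloodstream trypanosomes in 96-well culture were exposed to compound in 5-fold serial dilutions from 25 µg/mL to 1.6 ng/mL for 72 h. Seeding and temperature: T. b. brucei, T. b. gambiense and T. b. rhodesiense at 5×10^3 cells/mL and 37 °C; T. evansi at 1×10^4 cells/mL and 37 °C; T. congolense at 2×10^5 cells/mL and 33 °C. Viability was read as intracellular ATP by CellTiter-Glo luminescence. Three replicates; IC50 calculated.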

[2] = Selectivity index, ratio of IC50 for cytotoxicity against bovine MDBK cells to IC50 for Trypanocidal activity against Trypanosoma congolense
[3] = Selectivity index, ratio of IC50 for cytotoxicity against bovine MDBK cells to IC50 for Trypanocidal activity against Trypanosoma brucei rhodesiense
[4] = Selectivity index, ratio of IC50 for cytotoxicity against bovine MDBK cells to IC50 for Trypanocidal activity against Trypanosoma brucei brucei; conditions: cattle
[5] = system: Trypanosoma brucei rhodesiense; assay: Trypanocidal activity against Trypanosoma brucei rhodesiense assessed as reduction in intracellular ATP production incubated for 72 hrs by CellTiter-Glo luminescent cell viability assay; assay type: functional, organism-based; outline: as §1
[6] = system: Trypanosoma brucei gambiense; assay: Trypanocidal activity against Trypanosoma brucei gambiense assessed as reduction in intracellular ATP production incubated for 72 hrs by CellTiter-Glo luminescent cell viability assay; assay type: functional, organism-based; outline: as §1
Trypanosoma evansi = assay: Trypanocidal activity against Trypanosoma evansi assessed as reduction in intracellular ATP production incubated for 72 hrs by CellTiter-Glo luminescent cell viability assay; assay type: functional, organism-based; outline: as §1
Trypanosoma congolense = assay: Trypanocidal activity against Trypanosoma congolense assessed as reduction in intracellular ATP production incubated for 72 hrs by CellTiter-Glo luminescent cell viability assay; assay type: functional, organism-based; outline: as §1
[7] = Selectivity index, ratio of IC50 for cytotoxicity against bovine MDBK cells to IC50 for Trypanocidal activity against Trypanosoma brucei gambiense; conditions: cattle
[8] = Selectivity index, ratio of IC50 for cytotoxicity against bovine MDBK cells to IC50 for Trypanocidal activity against Trypanosoma evansi
MDBK cells (Bos taurus) = assay: Cytotoxicity against bovine MDBK cells assessed as reduction in cell viability incubated for 72 hrs by CCK8 assay

Compound	IC50 [1]	selectivity ratio [2]	selectivity ratio [3]	selectivity ratio [4]	IC50 [5]	IC50 [6]	IC50 (Trypanosoma evansi)	IC50 (Trypanosoma congolense)	selectivity ratio [7]	selectivity ratio [8]	IC50 (MDBK cells (Bos taurus))
COc1cccc(-c2cnc(-c3cccc(OC)c3OC)o2)c1	76 µM	9.3	1.3	1.3	76.1 µM	73.9 µM	68.2 µM	10.3 µM	1.3	1.4	96.3 µM
COc1ccc(-c2cnc(-c3ccc(OC)c(OC)c3OC)o2)c(OC)c1OC	37.6 µM	2.4	1.3	1.1	31.4 µM	40.5 µM	60.4 µM	16.4 µM	0.98	0.66	39.7 µM
COc1cccc(-c2ncc(-c3ccccc3OCc3ccccc3)o2)c1OC	15.5 µM	13	6.2	6.3	15.8 µM	16.2 µM	16.7 µM	7.7 µM	6	5.8	97.6 µM
Oc1ccccc1-c1cnc(-c2cccc(O)c2O)o1	9.1 µM	6.3	2.5	0.77	2.8 µM	13.5 µM	4.7 µM	1.1 µM	0.52	1.5	7 µM
COCOc1ccccc1-c1cnc(-c2cccc(OC)c2OC)o1	21.5 µM	21	3.1	3.8	26.2 µM	19.6 µM	25.8 µM	3.9 µM	4.2	3.2	82.2 µM
COc1cccc(-c2ncc(-c3ccccc3N)o2)c1OC	59.8 µM	5.2	0.77	0.8	62.1 µM	46.2 µM	105 µM	9.1 µM	1	0.45	47.6 µM
CCOc1ccccc1-c1cnc(-c2cccc(OC)c2OC)o1	> 76.8 µM	> 69	–	–	> 76.8 µM	> 76.8 µM	> 76.8 µM	4.4 µM	–	–	> 307 µM
COc1ccc(-c2cnc(-c3ccc(OC)cc3)o2)cc1	> 88.9 µM	–	–	–	> 88.9 µM	> 88.9 µM	> 88.9 µM	> 88.9 µM	–	–	> 355 µM
COc1ccccc1-c1cnc(-c2ccccc2OC)o1	> 88.9 µM	> 128	–	–	> 88.9 µM	> 88.9 µM	> 88.9 µM	2.8 µM	–	–	> 355 µM
COc1ccccc1-c1cnc(-c2c(OC)cccc2OC)o1	19.7 µM	7.1	2	1.9	18.4 µM	24.6 µM	21.7 µM	5.3 µM	1.5	1.7	37.6 µM
COc1ccc(OC)c(-c2cnc(-c3cccc(OC)c3OC)o2)c1	> 73.2 µM	> 188	–	–	> 73.2 µM	> 73.2 µM	> 73.2 µM	1.6 µM	–	–	> 293 µM
CC(=O)Oc1ccc(OC(C)=O)c(-c2cnc(-c3ccccc3)o2)c1	16.6 µM	2.4	0.15	0.58	64.4 µM	41.9 µM	18.9 µM	3.9 µM	0.23	0.51	9.6 µM
COc1ccc(OC)c(-c2cnc(-c3cc(OC)ccc3OC)o2)c1	> 73.2 µM	> 100	–	–	> 73.2 µM	> 73.2 µM	> 73.2 µM	2.9 µM	–	–	> 293 µM
COc1cccc(-c2cnc(-c3cccc(OC)c3)o2)c1	62.2 µM	> 17	> 5.3	> 5.7	66.5 µM	66.9 µM	53.9 µM	21.4 µM	> 5.3	> 6.6	> 355 µM
COc1cccc(-c2ncc(-c3ccc4ccccc4c3)o2)c1OC	71.5 µM	0.93	0.6	0.6	71.7 µM	51.7 µM	71.2 µM	45.8 µM	0.83	0.6	42.7 µM
Oc1ccc(O)c(-c2ncc(-c3ccccc3O)o2)c1	25.9 µM	8.2	0.92	3	84.2 µM	80.9 µM	22.2 µM	9.5 µM	0.96	3.5	77.4 µM
COc1ccc(-c2ncc(-c3ccccc3OC)o2)c(OC)c1	75.3 µM	3.9	1	0.79	59.2 µM	35.8 µM	65.1 µM	15.3 µM	1.7	0.91	59.5 µM
COc1cccc(-c2ncc(-c3ccccc3OC)o2)c1	> 88.9 µM	24	< 1.8	< 1.8	> 88.9 µM	> 88.9 µM	> 88.9 µM	6.7 µM	< 1.8	< 1.8	161 µM
Oc1ccccc1-c1nnc(-c2cccc(O)c2O)o1	1.9 µM	8.8	3.1	3.1	1.9 µM	1.9 µM	0.81 µM	0.67 µM	3.1	7.2	5.9 µM
COc1cccc(-c2cnc(-c3ccc(OC)c(OC)c3OC)o2)c1OC	64.1 µM	> 5.3	> 4.2	> 4.2	64.5 µM	63.1 µM	19.9 µM	51.3 µM	> 4.3	> 14	> 269 µM
CCCOc1ccccc1-c1cnc(-c2cccc(OC)c2OC)o1	20.3 µM	> 39	> 11	> 15	27.1 µM	28.2 µM	28.4 µM	7.6 µM	> 10	> 10	> 295 µM
COc1ccc(OC)c(-c2cnc(-c3ccccc3OC)o2)c1	> 80.3 µM	> 75	–	–	> 80.3 µM	22.2 µM	> 80.3 µM	4.3 µM	> 14	–	> 321 µM
CC1CS(=O)(=O)CCN1/N=C/c1ccc([N+](=O)[O-])o1 (stereo not given) [NIFURTIMOX]	4.7 µM	–	–	–	4.4 µM	–	2.6 µM	1.1 µM	–	–	–
COc1ccc(OC)c(-c2ncc(-c3ccccc3OC)o2)c1	> 80.3 µM	–	–	–	> 80.3 µM	> 80.3 µM	> 80.3 µM	> 80.3 µM	–	–	> 321 µM
COc1cccc(-c2ncc(-c3ccccc3NC(C)=O)o2)c1OC	> 73.9 µM	> 7.8	–	–	> 73.9 µM	> 73.9 µM	> 73.9 µM	38.2 µM	–	–	> 296 µM
COc1cccc(-c2ncc(-c3ccccc3O)o2)c1OC	> 84.1 µM	–	–	–	> 84.1 µM	> 84.1 µM	> 84.1 µM	> 84.1 µM	–	–	> 336 µM
COc1ccc(OC)c(-c2cnc(-c3ccccc3)o2)c1	> 88.9 µM	> 23	–	–	> 88.9 µM	> 88.9 µM	> 88.9 µM	15.4 µM	–	–	> 355 µM
Cc1ccc(C(=O)Nc2ccc(S(=O)(=O)O)c3cc(S(=O)(=O)O)cc(S(=O)(=O)O)c23)cc1NC(=O)c1cccc(NC(=O)Nc2cccc(C(=O)Nc3cc(C(=O)Nc4ccc(S(=O)(=O)O)c5cc(S(=O)(=O)O)cc(S(=O)(=O)O)c45)ccc3C)c2)c1 [SURAMIN]	0.066 µM	–	–	–	0.076 µM	0.064 µM	0.38 µM	7.2 µM	–	–	–
COc1ccccc1-c1cnc(-c2cccc(OC)c2OC)o1	> 80.3 µM	> 414	–	–	> 80.3 µM	> 80.3 µM	> 80.3 µM	0.78 µM	–	–	> 321 µM
